High-throughput results (PubChem BioAssay)
This is one part of a sample in which hits are shown more often than they occur.
IDH1 R132H inh: blocks human IDH1 R132H reductase activity; O75874; diaphorase/resazurin fluorescence, 60 min; inhibition, % at 10 µM; 70,000 tested, 0.18% active; AID 624101; in the data active means inhibition above about 34%; inconclusive means no clear call, values can overlap the other calls; inactive means below about 11%;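 further: 0% = DMSO and 100% = no enzyme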
Target sequence (O75874 whole entry R132H): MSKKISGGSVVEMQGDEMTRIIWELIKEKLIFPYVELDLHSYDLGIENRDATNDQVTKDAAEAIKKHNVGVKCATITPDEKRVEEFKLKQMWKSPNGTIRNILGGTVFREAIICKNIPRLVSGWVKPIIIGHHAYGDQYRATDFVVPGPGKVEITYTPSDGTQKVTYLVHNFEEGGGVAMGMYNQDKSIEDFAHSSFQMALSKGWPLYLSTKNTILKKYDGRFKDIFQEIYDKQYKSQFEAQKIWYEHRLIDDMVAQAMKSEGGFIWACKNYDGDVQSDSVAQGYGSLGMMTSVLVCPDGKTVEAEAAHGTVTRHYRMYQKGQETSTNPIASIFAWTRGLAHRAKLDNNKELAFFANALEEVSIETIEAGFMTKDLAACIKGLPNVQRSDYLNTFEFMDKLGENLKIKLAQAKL
GASC1 inh: KDM4C (human) demethylase inhibition; Q9H3R0; inhibition, % at 12.5 µM; 96,000 tested, 0.15% active; GST-KDM4C 2-372, H3K9me3 peptide, LANCE TR-FRET;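 active means mean replicate inhibition above about 25%, with at least 55% of replicates also reaching it, limit read from the data, passing the limit was not always enough; inconclusive means only one of those two conditions met; inactive means neither condition met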
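Assay system: GST-GASC-1 enzyme fragment 2-372 | Amount: 10 nM enzyme | Medium: HEPES buffer, pH 7.5, plus ascorbate | Reagent: H3K9me3 peptide substrate, Fe(II), 2-oxoglutarate | Doses: Single-point compound screen | Incubation: 30 min demethylation and 1 h detection at room temperature | Measured by: LANCE TR-FRET, excitation 340 nm, emissions 618 and 671 nm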
Numbers without * were called inactive; ? = inconclusive; . = no result given.

SMILES	IDH1 R132H inh	GASC1 inh
C[C@@H]1CN([C@H](C)CO)C(=O)Cc2cc(NC(=O)NC3CCCCC3)ccc2O[C@@H]1CN(C)Cc1ccncc1	9	.
C[C@@H]1CN([C@@H](C)CO)C(=O)Cc2cc(NC(=O)NC3CCCCC3)ccc2O[C@H]1CN(C)Cc1ccncc1	47*	0
CC(C)C[C@H](NC(=O)[C@@H](O)[C@H](N)Cc1ccccc1)C(=O)O	0	.
CN1C(=O)c2cc(NC(=O)C3CCCC3)ccc2OC[C@@H]2O[C@H](CC(=O)NCc3ccccc3F)CC[C@@H]21	.	-2
O=C(CCc1ccc(O)cc1)CC(O)CCc1ccc(O)c(O)c1 (stereo not drawn)	54*	.
COCC#Cc1ccc2c(c1)O[C@@H](CN(C)Cc1cccnc1)[C@@H](C)CN([C@@H](C)CO)S2(=O)=O	65*	44*
COc1cccc(C#Cc2ccc([C@@H]3[C@H](CO)N4C(=O)CN(C(=O)Cc5cccnc5)C[C@@H]34)cc2)c1	.	-1
C[C@@H](O)C#Cc1ccc2c(c1)O[C@@H](CN(C)Cc1cncnc1)[C@@H](C)CN([C@@H](C)CO)S2(=O)=O	34*	36*
CN1CCN(C(=O)C[C@@H]2CC[C@@H]3[C@H](COC[C@@H](O)CN3C(=O)Nc3cc(Cl)cc(Cl)c3)O2)CC1	.	-2
COCC#Cc1ccc2c(c1)O[C@H](CN(C)Cc1cccnc1)[C@@H](C)CN([C@@H](C)CO)S2(=O)=O	7	0
C[C@@H]1CN([C@@H](C)CO)C(=O)c2cc(NC(=O)Nc3cccc4ccccc34)ccc2O[C@@H]1CN(C)Cc1ccc(Oc2ccccc2)cc1	-6	-4
Cc1ccc(S(=O)(=O)N(C)C[C@H]2Oc3cc(-c4cccc(F)c4)ccc3S(=O)(=O)N([C@@H](C)CO)C[C@@H]2C)cc1	87*	45*
C/C=C/c1ccc2c(c1)O[C@@H](CN(C)C(=O)Cc1cccnc1)[C@H](C)CN([C@H](C)CO)S2(=O)=O	12	1
COc1ccc(S(=O)(=O)NCc2ccccc2)cc1-c1nnc2c3ccccc3c(C)nn12	0	.
COc1ccc(NC(=O)N(C)C[C@@H]2Oc3cc(-c4ccncc4)ccc3S(=O)(=O)N([C@H](C)CO)C[C@@H]2C)cc1	71*	37*
C[C@@H]1CN([C@@H](C)CO)C(=O)c2cc(NC(=O)c3ccncc3)ccc2O[C@@H]1CN(C)S(=O)(=O)c1cn(C)cn1	0	1
COc1cccc(-c2ccc3c(c2)O[C@@H](CN(C)C)[C@@H](C)CN([C@H](C)CO)S3(=O)=O)c1	-5	0
CCC(C)[C@@H](CO[C@@H](Cc1ccccc1)C(=O)N[C@@H](CCS(C)(=O)=O)C(=O)OC(C)C)NC[C@@H](N)CS (stereo partly drawn)	60*	.
CC(C)CC#Cc1ccc([C@@H]2[C@@H](CO)N3CCCCN(S(=O)(=O)c4ccc(F)cc4)C[C@H]23)cc1	.	-2
C[C@@H]1CN([C@@H](C)CO)C(=O)c2cccc(NS(=O)(=O)c3cn(C)cn3)c2O[C@@H]1CN(C)C(=O)Nc1ccc2c(c1)OCO2	3	0
CN(C)CC#Cc1ccc([C@@H]2[C@@H](CO)N3CCCCN(S(=O)(=O)c4ccccc4)C[C@@H]23)cc1	.	32*
CCC(=O)N(C)C[C@@H]1Oc2cc(C#Cc3ccccc3)ccc2S(=O)(=O)N([C@H](C)CO)C[C@@H]1C	0	-2
O=C(C[C@H]1C[C@@H]2c3cc(NC(=O)CC4CC4)ccc3O[C@@H]2[C@@H](CO)O1)NCc1ccccc1F	0	0
CCCC#Cc1ccc2c(c1)O[C@H](CN(C)Cc1cccnc1)[C@H](C)CN([C@H](C)CO)S2(=O)=O	6	1
CC(C)CC#Cc1ccc2c(c1)O[C@H](CN(C)C(=O)c1cccnc1)[C@@H](C)CN([C@@H](C)CO)S2(=O)=O	0	3
SMILES	IDH1 R132H inh	GASC1 inh
CN(C)CC#Cc1ccc([C@@H]2[C@H](CO)N3CCCCN(S(=O)(=O)c4ccccc4)C[C@@H]23)cc1	.	5
O=C(CN1CCOCC1)N[C@@H]1CC[C@H](CCNC(=O)Nc2cc(F)ccc2F)O[C@H]1CO	12	31*
COc1ccc(-c2ccc3n(c2=O)C[C@@H]2[C@@H](CO)[C@H](C(=O)N(C)C)N(CC4CCCC4)[C@H]32)cc1	.	9
C/C=C/c1ccc2c(c1)O[C@@H](CN(C)C(=O)Cc1cccnc1)[C@H](C)CN([C@@H](C)CO)S2(=O)=O	46*	6
CN1C(=O)c2cc(NC(=O)C3CCCC3)ccc2OC[C@H]2O[C@@H](CC(=O)Nc3ccccc3)CC[C@H]21	.	0
O=C(C[C@H]1CC[C@H]2[C@@H](COC[C@H](O)CN2C(=O)c2cnccn2)O1)NCc1ccccc1	.	-1
CCC(=O)N(C)C[C@@H]1Oc2cc(C#Cc3ccccc3)ccc2S(=O)(=O)N([C@@H](C)CO)C[C@@H]1C	11	34*
Cc1noc(C)c1NC(=O)N(C)C[C@@H]1Oc2cc(C#CCN(C)C)ccc2S(=O)(=O)N([C@H](C)CO)C[C@H]1C	44*	52*
O=S(c1ccccc1)c1ccc2nnnn2n1 (stereo not drawn)	62*	.
COc1ccc(-c2ccc3c(c2)O[C@H](CN(C)C(=O)c2ccccc2F)[C@H](C)CN([C@@H](C)CO)S3(=O)=O)cc1	2	1
Cc1noc(C)c1NC(=O)Nc1ccc2c(c1)C(=O)N([C@H](C)CO)C[C@H](C)[C@H](CN(C)S(=O)(=O)c1ccc(Cl)cc1)OCCCC[C@H](C)O2	.	0
CC(C)CC#Cc1ccc2c(c1)O[C@@H](CN(C)C(=O)c1cccnc1)[C@@H](C)CN([C@@H](C)CO)S2(=O)=O	39*	47*
C[C@@H]1CN([C@@H](C)CO)C(=O)c2cc(NC(=O)NC3CCCCC3)ccc2O[C@@H](C)CCCCO[C@H]1CN(C)C(=O)Nc1ccccc1	.	0
CCCC#Cc1ccc2c(c1)[C@H]1[C@H](CCN1C(=O)C1CC1)[C@H](CO)N2	.	4
CO[C@H](CN(C)C(=O)C1CCOCC1)[C@@H](C)CN(C(=O)Nc1ccc(F)cc1)[C@@H](C)CO	0	0
O=C(c1ccccc1)c1ccc(OCC(O)Cn2cnc3ccccc32)cc1 (stereo not drawn)	5	.
O=C(Nc1ccc2c(c1)OCCO2)C1CCCN(S(=O)(=O)c2ccc(F)cc2)C1 (stereo not drawn)	0	.
COc1ccc(CN(C)C[C@@H]2Oc3ccc(NC(=O)C4CCCCC4)cc3CC(=O)N([C@@H](C)CO)C[C@H]2C)cc1	106*	85*
Cc1ccc(NC(=O)CN(c2cc(Cl)c(Cl)cc2Cl)S(C)(=O)=O)cc1Cl	0	.
CCOC(=O)c1c(NC(=O)C2(C)Cc3ccccc3C(=O)O2)sc(C)c1C (stereo not drawn)	0	.
O=C(C[C@H]1C[C@@H]2c3cc(NC(=O)C4CCOCC4)ccc3O[C@@H]2[C@H](CO)O1)NCCN1CCCCC1	0	-2
CCCC#Cc1ccc2c(c1)O[C@@H](CN(C)Cc1cccnc1)[C@@H](C)CN([C@@H](C)CO)S2(=O)=O	53*	1
COCCNC(=O)C[C@@H]1CC[C@@H]2[C@H](COC[C@@H](O)CN2Cc2cccc(-c3ccncc3)c2)O1	.	3
CCCCCCC[C@@H](O)CC(=O)CCc1ccc(O)c(OC)c1	0	.
C/C=C/c1cccc(-c2nc(C(=O)N(C)C)cc3c2[C@@H](CCO)N([S@](=O)C(C)(C)C)C3)c1	.	0
